Experimental data taken from publication PMC4203516 (Autophagy, 2014).
“And” between values parts separate entries of the source, which are not always exact repeats. Equal entries are not always repeated. “Also recorded” adds a separate entry of the source.

Legend:
[1] = Phase I dose escalation: adverse events and dose-limiting toxicities; type: in vivo, human
Summary of the method: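 Open-label, single-institution 3 + 3 escalation. IV temsirolimus 25 mg weekly was infused over 30 min after IV diphenhydramine 25–50 mg premedication. A 1-wk temsirolimus-alone run-in preceded daily oral HCQ (200, 400, 800, 1200 mg), split ≥6 h apart above 200 mg. Cycles lasted 4 wk. The DLT window was the first 6 wk, later 5 wk. Toxicity-evaluable patients took ≥1 HCQ dose. Blood counts were weekly, then every 2 wk.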

advanced solid tumors = experiment: RECIST 1.0 response, phase I dose escalation; type: in vivo, human
Summary of the method: (§1)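 Patients received IV temsirolimus 25 mg weekly, with a 1-wk single-agent run-in, then daily oral HCQ, treated until progression. Patients were evaluable for response after completing ≥2 wk of concurrent HCQ and temsirolimus. Progression was defined as >20% increase in measurable disease or appearance of a new lesion. Non-evaluable patients were replaced.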

[2] = HCQ whole blood population pharmacokinetics; type: in vivo, human
advanced melanoma [3] = experiment: RECIST 1.0 response and progression-free survival, melanoma patients; type: in vivo, human
Summary of the method: as §1

[4] = test system: autophagic vacuoles in peripheral blood mononuclear cells (PBMC); experiment: Autophagic vacuole; type: in vivo, human; settings: 1 wk, 24 h or 4 h after first TEM infusion, data pooled
[5] = test system: cutaneous melanoma metastases; experiment: Autophagic vacuole accumulation in serial tumor biopsies by electron microscopy; type: in vivo, human; settings: after 4 h of treatment with TEM, one melanoma patient
Summary of the method: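 Cutaneous melanoma metastases sampled serially by punch biopsy from patients on IV temsirolimus 25 mg weekly plus oral HCQ 1200 mg/d. Tumour was dissected on ice and fixed immediately in EM fixative (2% glutaraldehyde, as used for PBMC) before electron microscopy for autophagic vacuoles.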

advanced melanoma [6] = settings: temsirolimus alone, of 33 patients; cited from earlier work
[7] = Total, all HCQ doses + TEM 25 mg weekly, N=39
[8] = daily HCQ 200 mg + TEM 25 mg weekly, N=11
[9] = daily HCQ 400 mg + TEM 25 mg weekly, N=3
[10] = daily HCQ 800 mg + TEM 25 mg weekly, N=9
[11] = daily HCQ 1200 mg + TEM 25 mg weekly, N=16
[12] = Phase I dose escalation, HCQ dose cohort 200 + TEM, N=6 evaluable
[13] = Phase I dose escalation, HCQ dose cohort 400 + TEM, N=3
[14] = Phase I dose escalation, HCQ dose cohort 800 + TEM, N=9
[15] = Phase I dose escalation, HCQ dose cohort 1200 + TEM, N=3
[16] = Phase I dose escalation, Total, N=21 evaluable
[17] = dose escalation, of 19 patients
[18] = population PK, 1000 bootstrap runs
[19] = population PK, whole blood, 34 patients, oral HCQ
[20] = Melanoma patients, HCQ dose cohort 200–800 + TEM, N=6
[21] = Melanoma patients, HCQ dose cohort 1200 + TEM, N=13
[22] = melanoma expansion, of 12 patients, HCQ 1200 mg/d + TEM

SMILES: CCN(CCO)CCCC(C)Nc1ccnc2cc(Cl)ccc12 (stereo not drawn) [HCQ, hydroxychloroquine]
- Anal fissure G1–2, % [1, 7]: 5%
- Anal fissure G1–2, patients [1, 7]: 2
- Anemia G1–2, patients [1, 7]: 4
- Anemia G3–4, patients [1, 7]: 4
- Anorexia G1–2, % [1, 7]: 41%
- Anorexia G1–2, patients [1, 7]: 16
- Anorexia G3–4, % [1, 7]: 8%
- Anorexia G3–4, patients [1, 7]: 3
- Constipation G1–2, % [1, 7]: 13%
- Constipation G1–2, patients [1, 7]: 5
- Diarrhea G1–2, patients [1, 7]: 7
- Dizziness G1–2, % [1, 7]: 5%
- Dizziness G1–2, patients [1, 7]: 2
- Dysguesia G1–2, patients [1, 7]: 2
- Dysguesia G3–4, patients [1, 7]: 1
- Elevated creatinine G1–2, patients [1, 7]: 2
- Elevated creatinine G3–4, patients [1, 7]: 1
- Fatigue G1–2, patients [1, 7]: 19
- Fatigue G3–4, patients [1, 7]: 3
- Lymphopenia G1–2, % [1, 7]: 31%
- Lymphopenia G3–4, % [1, 7]: 3%
- Lymphopenia G3–4, patients [1, 7]: 1
- Nausea G1–2, patients [1, 7]: 13
- Nausea G3–4, % [1, 7]: 15%
- Nausea G3–4, patients [1, 7]: 6
- Neutropenia G1–2, % [1, 7]: 3%
- Neutropenia G1–2, patients [1, 7]: 1
- Poor wound healing G1–2, patients [1, 7]: 2
- Rash G1–2, patients [1, 7]: 15
- Stomatitis G1–2, patients [1, 7]: 16
- Thrombocytopenia G1–2, % [1, 7]: 21%
- Thrombocytopenia G1–2, patients [1, 7]: 8
- Thrombocytopenia G3–4, % [1, 7]: 3%
- Thrombocytopenia G3–4, patients [1, 7]: 1
- Vitiligo G1–2, % [1, 7]: 5%
- Vitiligo G1–2, patients [1, 7]: 2
- Weight loss G1–2, % [1, 7]: 18%
- Weight loss G1–2, patients [1, 7]: 7
- Anemia G1–2, % [1, 8]: 9%
- Anemia G1–2, patients [1, 8]: 1
- Anemia G3–4, % [1, 8]: 9%
- Anemia G3–4, patients [1, 8]: 1
- Anorexia G1–2, % [1, 8]: 36%
- Anorexia G1–2, patients [1, 8]: 4
- Diarrhea G1–2, patients [1, 8]: 3
- Fatigue G1–2, patients [1, 8]: 5
- Lymphopenia G1–2, % [1, 8]: 45%
- Lymphopenia G1–2, patients [1, 8]: 5
- Nausea G1–2, patients [1, 8]: 4
- Nausea G3–4, patients [1, 8]: 1
- Neutropenia G1–2, patients [1, 8]: 1
- Rash G1–2, patients [1, 8]: 3
- Stomatitis G1–2, patients [1, 8]: 4
- Thrombocytopenia G1–2, % [1, 8]: 36%
- Thrombocytopenia G1–2, patients [1, 8]: 4
- Thrombocytopenia G3–4, % [1, 8]: 9%
- Thrombocytopenia G3–4, patients [1, 8]: 1
- Weight loss G1–2, % [1, 8]: 18%
- Weight loss G1–2, patients [1, 8]: 2
- Anemia G1–2, % [1, 9]: 33%
- Anemia G1–2, patients [1, 9]: 1
- Anemia G3–4, % [1, 9]: 33%
- Anemia G3–4, patients [1, 9]: 1
- Anorexia G1–2, % [1, 9]: 33%
- Anorexia G1–2, patients [1, 9]: 1
- Diarrhea G1–2, % [1, 9]: 33%
- Diarrhea G1–2, patients [1, 9]: 1
- Fatigue G1–2, % [1, 9]: 67%
- Fatigue G1–2, patients [1, 9]: 2
- Lymphopenia G1–2, % [1, 9]: 33%
- Lymphopenia G1–2, patients [1, 9]: 1
- Rash G1–2, patients [1, 9]: 1
- Stomatitis G1–2, patients [1, 9]: 1
- Weight loss G1–2, % [1, 9]: 67%
- Weight loss G1–2, patients [1, 9]: 2
- Anal fissure G1–2, % [1, 10]: 11%
- Anal fissure G1–2, patients [1, 10]: 1
- Anemia G1–2, % [1, 10]: 22%
- Anemia G1–2, patients [1, 10]: 2
- Anemia G3–4, patients [1, 10]: 1
- Anorexia G1–2, % [1, 10]: 56%
- Anorexia G1–2, patients [1, 10]: 5
- Anorexia G3–4, % [1, 10]: 11%
- Anorexia G3–4, patients [1, 10]: 1
- Constipation G1–2, % [1, 10]: 11%
- Constipation G1–2, patients [1, 10]: 1
- Diarrhea G1–2, % [1, 10]: 11%
- Diarrhea G1–2, patients [1, 10]: 1
- Fatigue G1–2, patients [1, 10]: 2
- Fatigue G3–4, patients [1, 10]: 2
- Lymphopenia G1–2, % [1, 10]: 33%
- Lymphopenia G1–2, patients [1, 10]: 3
- Nausea G1–2, patients [1, 10]: 4
- Nausea G3–4, patients [1, 10]: 1
- Rash G1–2, patients [1, 10]: 2
- Stomatitis G1–2, patients [1, 10]: 4
- Thrombocytopenia G1–2, % [1, 10]: 22%
- Thrombocytopenia G1–2, patients [1, 10]: 2
- Weight loss G1–2, patients [1, 10]: 1
- Anal fissure G1–2, % [1, 11]: 6%
- Anal fissure G1–2, patients [1, 11]: 1
- Anemia G3–4, % [1, 11]: 6%
- Anemia G3–4, patients [1, 11]: 1
- Anorexia G1–2, % [1, 11]: 38%
- Anorexia G1–2, patients [1, 11]: 6
- Anorexia G3–4, % [1, 11]: 13%
- Anorexia G3–4, patients [1, 11]: 2
- Constipation G1–2, patients [1, 11]: 4
- Diarrhea G1–2, % [1, 11]: 13%
- Diarrhea G1–2, patients [1, 11]: 2
- Dizziness G1–2, % [1, 11]: 13%
- Dizziness G1–2, patients [1, 11]: 2
- Dysguesia G1–2, patients [1, 11]: 2
- Dysguesia G3–4, patients [1, 11]: 1
- Elevated creatinine G1–2, patients [1, 11]: 2
- Elevated creatinine G3–4, patients [1, 11]: 1
- Fatigue G1–2, patients [1, 11]: 10
- Fatigue G3–4, patients [1, 11]: 1
- Lymphopenia G1–2, % [1, 11]: 38%
- Lymphopenia G1–2, patients [1, 11]: 6
- Lymphopenia G3–4, % [1, 11]: 6%
- Lymphopenia G3–4, patients [1, 11]: 1
- Nausea G1–2, patients [1, 11]: 5
- Nausea G3–4, % [1, 11]: 25%
- Nausea G3–4, patients [1, 11]: 4
- Poor wound healing G1–2, patients [1, 11]: 2
- Rash G1–2, patients [1, 11]: 9
- Stomatitis G1–2, patients [1, 11]: 7
- Thrombocytopenia G1–2, % [1, 11]: 13%
- Thrombocytopenia G1–2, patients [1, 11]: 2
- Vitiligo G1–2, patients [1, 11]: 2
- Weight loss G1–2, % [1, 11]: 13%
- Weight loss G1–2, patients [1, 11]: 2
- Grade 3 pulmonary tumor abscess ([1]; head and neck cancer patient with history of aspiration, cycle 3): One patient
- Recommended phase II dose of HCQ ([1]; in combination with TEM 25 mg weekly): 600 mg twice daily
- Maximum tolerated dose (MTD) of HCQ ([1]; in combination with TEM 25 mg weekly, up to 1200 mg/d): not reached; also recorded: not defined
- Grade 4 cholangitis and sepsis during tumor regression ([1]; melanoma patient with large gall bladder metastases, cohort not stated): One patient
- PD (progressive disease), patients (advanced solid tumors; [12]): 2
- PR (partial response), patients (advanced solid tumors; [12]): 0
- PD (progressive disease), patients (advanced solid tumors; [13]): 0
- PR (partial response), patients (advanced solid tumors; [13]): 0
- PD (progressive disease), patients (advanced solid tumors; [14]): 4
- PR (partial response), patients (advanced solid tumors; [14]): 0
- PD (progressive disease), patients (advanced solid tumors; [15]): 1
- PR (partial response), patients (advanced solid tumors; [15]): 0
- PD (progressive disease), % (advanced solid tumors; [16]): 33%
- PD (progressive disease), patients (advanced solid tumors; [16]): 7
- PR (partial response), % (advanced solid tumors; [16]): 0 (0%)
- PR (partial response), patients (advanced solid tumors; [16]): 0 (0%)
- Partial responses by RECIST 1.0, whole study (advanced solid tumors; all cohorts): No partial responses
- Patients with some degree of tumor shrinkage (waterfall plot) (advanced solid tumors; [17]): 7
- Patients with some degree of tumor shrinkage, % (advanced solid tumors; [17]): 37%
- Vd/F ([2]; human, whole blood, po): 865 L
- Cl/F, apparent oral clearance, bootstrap estimate [2, 18]: 15.953 L/h
- Ka, absorption rate constant, bootstrap estimate [2, 18]: 0.758 h
- Q, intercompartmental clearance, bootstrap estimate [2, 18]: 26.421 L/h
- Tlag, absorption lag time, bootstrap estimate [2, 18]: 0.564 h
- V2/F, apparent peripheral volume of distribution, bootstrap estimate [2, 18]: 3285.0246 L
- V/F, apparent central volume of distribution, bootstrap estimate [2, 18]: 496.0499 L
- Cl/F, apparent oral clearance, model estimate [2, 19]: 17.517 L/h
- Ka, absorption rate constant, model estimate [2, 19]: 0.649 h
- Q, intercompartmental clearance, model estimate [2, 19]: 26.067 L/h
- Tlag, absorption lag time, model estimate [2, 19]: 0.399 h
- V2/F, apparent peripheral volume of distribution, model estimate [2, 19]: 3236.73 L
- Time to steady-state of HCQ blood concentrations, average ([2]; simulated from final PK model for individual patients): 350 h and 360 h
- Blood HCQ AUC, Cmax, Cmin and Cavg relationship to dose ([2]; simulated steady-state, 200–1200 mg/d): proportional to daily HCQ dose
- PD (progressive disease), patients (advanced melanoma [3]; [20]): 1
- PR (partial response), patients (advanced melanoma [3]; [20]): 0
- PD (progressive disease), patients (advanced melanoma [3]; [21]): 4
- PR (partial response), patients (advanced melanoma [3]; [21]): 0
- PD (progressive disease), % (advanced melanoma [3]; Melanoma patients, Total, N=19): 26%
- PD (progressive disease), patients (advanced melanoma [3]; Melanoma patients, Total, N=19): 5
- PR (partial response), patients (advanced melanoma [3]; Melanoma patients, Total, N=19): 0
- Median progression-free survival (advanced melanoma [3]; evaluable melanoma patients, HCQ 1200 mg/d + TEM, 95%CI 2–6 mo): 3.5 mo
- Patients with some degree of tumor shrinkage (waterfall plot) (advanced melanoma [3]; [22]): 6
- Patients with some degree of tumor shrinkage, % (advanced melanoma [3]; [22]): 50%

SMILES: CO[C@H]1C[C@@H]2CC[C@@H](C)[C@@](O)(O2)C(=O)C(=O)N2CCCC[C@H]2C(=O)O[C@H]([C@H](C)C[C@@H]2CC[C@@H](OC(=O)C(C)(CO)CO)[C@H](OC)C2)CC(=O)[C@H](C)/C=C(\C)[C@@H](O)[C@@H](OC)C(=O)[C@H](C)C[C@H](C)/C=C/C=C/C=C/1C [TEM, temsirolimus]
- AV/cell in PBMC after TEM treatment alone [4]: no significant increase in AV
- AV in tumor tissue compared with baseline [5]: no accumulation of AV
- Patients with partial response (advanced melanoma [6]): 1
- Patients with stable disease (advanced melanoma [6]): 0
